Assay results of several laboratories.
Lines come from different studies, so protocols differ.
Target: RAC-alpha serine/threonine-protein kinase (AKT1, Homo sapiens, UniProt P31749)

| SMILES | assay | conditions | measurement | result |
| --- | --- | --- | --- | --- |
| CN(C)C1CCN(CC#Cc2nn(C3CCCC3)c3nc(NCc4ccccc4)ncc23)C1 (centres unmarked) | enzyme activity, inhibitor, FRET | 0.1 µM | inhibition | 4% |
| FC(F)(F)Oc1cccc(-c2cnc3ccc(-c4ccncc4)nn23)c1 | enzyme activity, inhibitor, radiometric | 1 µM | activity vs control | 90% |
| CCCCN(CCCC)C(=O)CN1C[C@H](c2cc(OC)c3c(c2)OCO3)[C@@H](C(=O)O)[C@@H]1CC(C)(C)CCC | cell-free assay, competition with immobilised ligand | 1 µM | remaining binding | 100% |
| C=CC(=O)Nc1cc(Nc2nccc(Nc3cc(Cl)c(F)cc3C(C)(C)O)n2)c(OC)cc1N1CC[C@@H](N(C)C)C1 | enzyme activity, inhibitor | 1 µM | inhibition | -5% |
| COc1ccc2c(c1)O[C@@H](c1ccc(OC)c(OC)c1)C[C@H]2NC(=O)C1(c2ccc3c(c2)OC(F)(F)O3)CC1 | cell-free assay, competition with immobilised ligand | 1 µM | remaining binding | 100% |
| FC(F)c1nc2ccccc2n1-c1nc(N2CCOCC2)nc(N2CCOCC2)n1 | enzyme activity, inhibitor | 10 µM | remaining activity | 123% |
| C[C@@H]1CN(c2cc(-c3nn(C)c4ccc(OC5(C)CC5)cc34)ncn2)C[C@H](C)O1 | cell-free assay, competition with immobilised ligand | 1 µM | remaining binding | 100% |
| O=C1NC(=O)c2cc(Nc3ccc(F)cc3)c(Nc3ccc(F)cc3)cc21 | cell-free assay | 0.5 µM | remaining signal | 94.8% |
| Cc1c[nH]c2nccc(Oc3c(F)cc(Nc4cc(Cl)nc(N)n4)cc3F)c12 | cell-free assay, competition with immobilised ligand | 0.1 µM | remaining binding | 100% |
| CC(C)(C)C(=O)c1sc(NC2CCCCC2)nc1N | enzyme activity, inhibitor | 10 µM | remaining activity | 90% |
| Cc1ccc(Nc2nccc(N(C)c3ccc4c(C)n(C)nc4c3)n2)cc1S(N)(=O)=O | enzyme activity, inhibitor | 10 µM | inhibition | 6% |
| CC(C)(C)c1nc2c(s1)c1nc(N)ncc1c1ccc(NS(=O)(=O)c3c(F)cccc3F)c(F)c12 | enzyme activity, inhibitor, radiometric | 1 µM | remaining activity | 88% |
| CCc1ccccc1C(=O)Nc1n[nH]c2c(C)c(F)c(C3C(C#N)=C(C)N(C)C(C)=C3C#N)cc12 | cell-free assay, competition with immobilised ligand | 1 µM | remaining binding | 75% |
| Cn1cncc1C1=CN(c2ncnc3[nH]cnc23)CCS1 | enzyme activity, inhibitor, radiometric | 2 µM | inhibition | 83.7% |
| CNC(=O)Nc1ccc2c(c1)CC[C@@]21OC(=O)N(CC(=O)N(Cc2ccc(F)cc2)[C@@H](C)C(F)(F)F)C1=O | cell-free assay, competition with immobilised ligand | 1 µM | remaining binding | 91% |
| O=C(Nc1cnn(-c2csc(C(=O)NC3COC3)c2)c1)Nc1ccccc1Cl | enzyme activity, inhibitor | 5 µM | remaining activity | 95.4% |
| N#CCCc1ccc2c(c1)-c1[nH]c3ccc([N+](=O)[O-])cc3c1CC(=O)N2 | cell-free assay | 0.5 µM | remaining signal | 111% |
| CCN(CC)c1ccc(C2=NNC(=O)CC2C)cc1[N+](=O)[O-] (centres unmarked) | enzyme activity, inhibitor | 10 µM | remaining activity | 81% |
| COc1cc(Cl)c(C(=O)N[C@@H](CN[C@H]2CC[C@@H](N)CC2)Cc2ccc(C#N)cc2)cc1-c1ccc(CN[C@H](C)c2ccc(C)cc2)o1 | enzyme activity, inhibitor | 1 µM | remaining activity | 85% |
| Oc1cccc(-c2nc(N3CCOCC3)c3oc4ncccc4c3n2)c1 | cell-free assay | 0.5 µM | remaining signal | 95.3% |
